Source: PMC2912405 (Journal of medicinal chemistry, 2010)
Counter-ions that a name gives are not always drawn.

Legend:
[1] = biological target: T1, purified human LAL (phLAL) (Homo sapiens, UniProt P38571); experiment: In vitro LAL activity assay; assay type: biochemical; conditions: 10 μM compound; Supplemental Figures 1 and 2
T1 sequence (P38571 77-399): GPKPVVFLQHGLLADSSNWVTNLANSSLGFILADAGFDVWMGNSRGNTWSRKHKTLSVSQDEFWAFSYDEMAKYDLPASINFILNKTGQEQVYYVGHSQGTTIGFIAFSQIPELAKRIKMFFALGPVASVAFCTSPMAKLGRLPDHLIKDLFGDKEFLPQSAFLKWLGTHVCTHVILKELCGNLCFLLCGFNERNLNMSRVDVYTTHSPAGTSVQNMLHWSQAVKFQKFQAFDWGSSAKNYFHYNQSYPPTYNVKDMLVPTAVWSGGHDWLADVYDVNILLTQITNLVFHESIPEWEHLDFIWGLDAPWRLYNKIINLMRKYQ

[2] = biological target: T2, phLAL (Homo sapiens, UniProt P38571); experiment: Time-dependence of LAL inhibition; assay type: biochemical; conditions: pre-incubation at 833 nM, 500 nM final, 37 °C; Figure 3
T2 sequence (P38571 77-399): T1 sequence (P38571 77-399)

[3] = biological target: T3, LAL (Homo sapiens, UniProt P38571); experiment: LAL activity in lysates of compound-treated cells; assay type: cell-based; conditions: for inhibition of LAL in cell lysates: cells treated continuously ~4 days, Figure 4A; for inhibition of LAL in cell lysates after withdrawal: ~3 days treatment, ~1 day recovery in growth medium, Figure 4B
T3 sequence (P38571 77-399): T1 sequence (P38571 77-399)

[4] = system: apparently normal human fibroblasts; experiment: LipidTOX green neutral lipid accumulation; assay type: cell-based; conditions: normal cells, ~3 days treatment; Figure 4D
Summary of the method: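 Normal human fibroblasts kept in MEM (2.2 g/L bicarbonate, 10% FBS) and treated with compound for ~3 days. Stained with LipidTOX green and imaged at 482/35 nm excitation, 536/40 nm emission, 20× 0.5 NA objective, with autofocus per site. LSO ratio is thresholded LipidTOX fluorescence within LSOs, normalised to total cell area from low-threshold filipin signal.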

[5] = system: NPC1 mutant cells; experiment: Filipin LSO assay of cholesterol accumulation; assay type: cell-based, human; conditions: ~3 days treatment, Figure 4C
Summary of the method: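 Compound-treated cells (~3 days) stained with filipin. Automated fluorescence imaging at 4 (10×) or 9 (20×) sites per well, 2×2 binning, laser autofocus per site, 12-bit images. After background correction, LSO ratio is integrated thresholded filipin fluorescence within LSOs, normalised to total cell area defined by low-threshold filipin signal.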

[6] = biological target: T2, phLAL; conditions: earlier study; cited from earlier work
[7] = biological target: T1, purified human LAL (phLAL); conditions: previous studies; cited from earlier work
[8] = biological target: T1, purified human LAL (phLAL); experiment: Lineweaver-Burk analysis of LAL inhibition; assay type: biochemical; conditions: 30 min pre-incubation at 37 °C, 4MUO at various concentrations
Summary of the method: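 Recombinant purified human LAL pre-incubated with compound for 30 min at 37 °C in 200 mM sodium acetate pH 5.5, 0.02% Tween-20. Started with varied 4-methylumbelliferyl oleate in Triton X-100 and followed by fluorescence (355/450 nm) for 45 min. Compound levels given as final. Double-reciprocal plots fitted by linear regression, two independent experiments.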

[9] = system: NPC1- or NPC2-defective mice; conditions: ref 5a, 9; cited from earlier work
[10] = system: many lipases; conditions: cited from earlier work

For `CN(C)C(=O)Oc1cccc([N+](C)(C)C)c1` [neostigmine methyl sulfate], the “inhibition of LAL activity at 10 μM” value [1] was “None of these carbamates inhibited LAL”.
In the case of `O=C(Oc1nsnc1N1CCCC1)N1CCCCC1` [Compound 10, 4-(Pyrrolidin-1-yl)-1,2,5-thiadiazol-3-yl piperidine-1-carboxylate], the “pre-incubation time-dependence of inhibition” value [2] is reported as “significantly higher time-dependence than other compounds”, the “inhibition of LAL in cell lysates” value [3] is reported as “much higher level of inhibition of LAL upon cell lysis than 11, 13, 15, and 17” and the “inhibition of LAL in cell lysates after withdrawal” value (shortened to “inhibition … after withdrawal”) [3] is reported as “maximal potency”.
In the case of `O=C(Oc1nsnc1N1CCCCC1)N1CCCCC1` [Compound 12], the “increase in neutral lipid accumulation” value [4] is reported as “most potent”, the “decrease in cholesterol accumulation” value [5] is reported as “most potent” and the “inhibition of LAL in cell lysates” value [3] is reported as “much higher level of inhibition of LAL upon cell lysis than 11, 13, 15, and 17”. For the same compound, the “inhibition … after withdrawal” value [3] was “maximal potency”.
For `Cl.NCCCCCCNC(=O)OCc1ccccc1` [benzyl N-(6-aminohexyl) carbamate hydrochloride], the “inhibition of LAL activity at 10 μM” value [1] was “None of these carbamates inhibited LAL”.
With `COc1ccccc1OCC(O)COC(N)=O` (stereo not drawn) [guaiacol glyceryl ether carbamate] the “inhibition of LAL activity at 10 μM” value [1] was “None of these carbamates inhibited LAL”.
With `COC(N)=O` [methyl carbamate] the “inhibition of LAL activity at 10 μM” value [1] was “None of these carbamates inhibited LAL”.
For `O=C(Oc1nsnc1N1CCOCC1)N1CCOCC1` [Compound 15], the “increase in neutral lipid accumulation” value [4] is listed as “least potent”, the “time-dependence of inhibition upon pre-incubation with phLAL” value [6] is listed as “some time-dependence of inhibition” and the “decrease in cholesterol accumulation” value [5] is listed as “least potent”. For the same compound, the “potency and specificity towards LAL” value [7] was “significant potency and specificity towards LAL”, the “inhibition of LAL in cell lysates” value [3] was “least potent” and the “inhibition … after withdrawal” value [3] was “least potent”.
For `O=C(Oc1nsnc1N1CCCCC1)N1CCOCC1` [Compound 13], the “time-dependence of inhibition upon pre-incubation with phLAL” value [6] is listed as “some time-dependence of inhibition”, the type of inhibition [8] is listed as “apparent competitive inhibitor” and the “potency and specificity towards LAL” value [7] is listed as “significant potency and specificity towards LAL”.
For `O=C(Oc1nsnc1N1CCOCC1)N1CCCCC1` [Compound 14], the “time-dependence of inhibition upon pre-incubation with phLAL” value [6] is listed as “some time-dependence of inhibition”, the “potency and specificity towards LAL” value [7] is listed as “significant potency and specificity towards LAL” and the “inhibition of LAL in cell lysates” value [3] is listed as “much higher level of inhibition of LAL upon cell lysis than 11, 13, 15, and 17”.
In the case of `CN1CCC(OC(=O)Nc2ccc(F)cc2)CC1` [1-methyl-4-piperidinyl-N-(4-fluorophenyl) carbamate], the “inhibition of LAL activity at 10 μM” value [1] is reported as “None of these carbamates inhibited LAL”.
For `O=C(Oc1nsnc1N1CCCCCC1)N1CCCCC1` [Compound 16], the “inhibition of LAL in cell lysates” value [3] was “much higher level of inhibition of LAL upon cell lysis than 11, 13, 15, and 17” and the “inhibition … after withdrawal” value [3] was “maximal potency”.
In the case of β-cyclodextrins, the “accumulation of cholesterol and other lipids in LSOs” value [9] is listed as “significant reduction” and the lifespan [9] is listed as “significantly extends lifespan”.
For `CCCCCCCCCCC[C@@H](C[C@@H]1OC(=O)[C@H]1CCCCCC)OC(=O)[C@H](CC(C)C)NC=O` [orlistat], the inhibition of lipases [10] is listed as “potent inhibitor of many lipases”.
With `CNC(=O)Oc1ccc2c(c1)[C@]1(C)CCN(C)[C@@H]1N2C` [eserine] the “inhibition of LAL activity at 10 μM” value [1] was “None of these carbamates inhibited LAL”.
